Experiment: Toxicity liver stage against HepG2, at 10uM
Assay type: cell-based
Set-up: test concentration 10 uM, cell line HepG2-A16-CD81EGFP
Settings: human, HepG2-A16-CD81EGFP cells; read-out: INHIBITION
How it was run: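 Uninfected HepG2-A16-CD81EGFP cells, 3 × 10^3 per well, 1536-well, plated on prespotted compound at 10 μM final, parasite-free screening media added to match infected plates; puromycin 10 μM positive, DMSO 0.5% negative; run in parallel with 48 h PbLuc assay at 37 °C, 5% CO2; viability by CellTiter-Glo luminescence, normalized to controls.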

SMILES	cytotoxicity at 10 µM
O=C(NC1CCCCC1)c1ccc(COCC(F)(F)F)o1	14.1%
COc1ccc(-c2cn3c(n2)CO[C@@H](CNCc2nccn2C)C3)cc1	-0.765%
O=c1cc(CSc2nnc[nH]2)nc2sc3c(n12)CCCC3	-6.04%
O=S1(=O)c2cccnc2OC(COc2ccccc2)CN1CC1CC1 (centres undefined)	-3.24%
O=C(O)CCC(=O)N1CCC(c2noc3cc(F)ccc23)CC1	-14.8%
CC(C)Oc1ccc(CC2=N[C@](C)(CO)CO2)cc1	16.3%
CCCN1CCc2nc(SCc3c(C)cc(C)cc3C)[nH]c(=O)c2C1	-2.33%
CC(C)CCn1nc2ccc(S(=O)(=O)N3CCOCC3)cn2c1=O	-2.13%
COc1cccc(C(O)CN2CCN(c3cccc(C)c3)CC2)c1 (centres undefined)	-3.85%
CCOCC(=O)NCCCn1ccnc1-c1ccccc1	-1.11%
O=C(O)CC(CC(=O)NCCc1ccsc1)c1cccs1 (centres undefined)	-10.9%
O=C(CCc1ccccc1)N1C[C@H]2CCN[C@H]2C1	-4.22%
O=C1N(Cc2ccncc2)CCC12CCCNC2 (centres undefined)	4.26%
CN1CCN(C(=O)c2cccn2C)Cc2cccnc21	5.73%
O=C1COc2ccc(S(=O)(=O)N3CCOCC3)c3c2N1CCC3	7.55%
O=C(NCc1ccco1)N1CCCCC1c1nc(C2CC2)no1 (centres undefined)	-7.86%
CCOc1ccc(-c2cc(=O)n3c(n2)CCCCC3)cc1	5.36%
Cc1csc(NC(=O)C(C)Oc2ccc3c(c2)OCO3)n1 (centres undefined)	8.06%
COC(=O)c1ccnn1COc1ccc(Cl)cc1	-14.8%
CCn1cc(NC(=O)C2CCC(=O)N2Cc2ccc(C)o2)cn1 (centres undefined)	-2.92%
Cc1cn[nH]c1C1COCCN1C(=O)c1ccc2[nH]nnc2c1 (centres undefined)	2.73%
CSc1nnc(C2CCN(C(=O)N3CCCC3)CC2)n1C	2.11%
c1cnc2c(CN3CCCCC3c3ccncn3)cnn2c1 (centres undefined)	-10.2%

SMILES	cytotoxicity at 10 µM
CN1CCN(c2ncccn2)CC(C(=O)N(C)C)C1 (centres undefined)	0.651%
CN1CCC(c2n[nH]cc2-c2ccnc(N)c2)C1 (centres undefined)	3.79%
Oc1cc(C2CCCCN2C2CCCC2)nc(-c2ccncc2)n1 (centres undefined)	5.94%
COc1cccc(CNCc2nc3ccccc3c(=O)[nH]2)c1	1.26%
CO[C@H]1CN(S(=O)(=O)c2ccc(C)cc2)C[C@@]12CCCO2	-0.479%
CCn1ccc2ccnc(CC3CN(C(=O)c4ccc(F)cc4)C3)c21	-3.3%
CC(=O)N1CCN([C@@H]2CC[C@@H](NC(=O)c3cncc(C)c3)[C@H]2O)CC1	2.6%
COc1ccc(Br)cc1SCCC(N)=O	7.72%
Cc1ccc(C(=O)Nc2cc(C(N)=O)ccc2CN(C)C)cc1Cl	18.5%
Cc1cc(CN(C)Cc2cnc3c(c2)c(C)nn3C)no1	0.995%
Cn1cc(S(=O)(=O)NCC(C)(O)c2ccsc2)cn1 (centres undefined)	22.1%
COC(=O)c1ccc(CN2CCC(c3n[nH]c(C)n3)CC2)s1	-2.87%
CNC(=O)c1cccc(CN2CCC(N(C)Cc3nnc(C)o3)C2)c1 (centres undefined)	8.75%
Cc1cnn(C2CCCN(C(=O)CN(C)c3cnccn3)C2)c1 (centres undefined)	-8.73%
Cc1cc(C(C)(O)CNC(=O)CCn2ccnc2C(C)C)c(C)o1 (centres undefined)	4.27%
COc1ccc(Oc2ncccc2NC(=O)N2CC[C@H](O)C2)cc1	1.7%
CC(C(=O)NC1(C#N)CCCCC1)N1CCc2c(ncn2C2CC2)C1 (centres undefined)	7.66%
Cc1cccc(NCCNc2ccc(C#N)cn2)n1	18%
CC1CN(c2ccc(NC(=O)Cn3cccn3)cc2)CCO1 (centres undefined)	3.94%
CC(CNC(=O)N1CCS(=O)(=O)CC1)Cc1cccs1 (centres undefined)	-9.47%
CSc1nsc(NC(=O)N2CCc3ccccc3C2)n1	11.3%
Cc1ncsc1C(=O)N1CCN(Cc2cscn2)CC1	-2.65%
CCCc1ccc(S(=O)(=O)NC(=O)CCc2cscn2)cc1	1.12%

SMILES	cytotoxicity at 10 µM
Cc1cc(C)n(CC2CCCN2C(=O)c2ccc3[nH]c(=O)[nH]c3c2)n1 (centres undefined)	3.18%
CS(=O)(=O)CCn1ccc(NC(=O)Cc2cccc(Cl)c2)n1	-3.36%
CC(CC(=O)NCCS(N)(=O)=O)C1CCCCC1 (centres undefined)	-9.52%
O=S(=O)(NCCN1CCOCC1)c1cncc(Cl)c1	2.77%
CC(=O)c1c[nH]c(C(=O)N2CCN(C(C(N)=O)c3ccccc3)CC2)c1 (centres undefined)	8.61%
Cc1nc(C2(NCc3cc(C#N)ccc3F)CCCCC2)no1	9.68%
CNC(=O)N(Cc1c(F)cccc1F)C1CCCC1	8.23%
CC1CCN(c2ccnc3ccc(Br)cc23)CC1	15.4%
CC(C)CNC(=O)CNC(=O)NCC(O)c1ccc2ccccc2c1 (centres undefined)	-2.52%
N#Cc1cccc(S(=O)(=O)N2CC(CC(=O)O)c3ccccc32)c1 (centres undefined)	-1.11%
CC(C(=O)N(C)Cc1nnc2n1CCC2)S(C)(=O)=O (centres undefined)	-6.56%
CN1CCN(S(=O)(=O)c2cccnc2)c2cnccc21	-0.376%
CN(CC(=O)NC(Cc1ccccc1)C1CCCC1)S(C)(=O)=O (centres undefined)	15.1%
COC(=O)N1CCN(CCCc2nnnn2-c2ccccc2)CC1	14%
CC(C)(C)Oc1ccc(NCC(=O)NCc2ccco2)cc1	2.21%
Cn1ncnc1NCc1ccccc1Cl	-8.04%
O=C(NCC1(O)CCOC1)c1ccccc1Cl (centres undefined)	-40.3%
O=C(Nc1cccnn1)NC(CCCO)c1ccccc1 (centres undefined)	-0.908%
Cc1cc(CCC(=O)N2CCC(O)CC2)ccc1Br	-4.3%
COCCC(=O)N1CCC2(COCc3cnc(-c4ccccc4)nc32)C1 (centres undefined)	3.6%
O=C(C1CCC1)N1CCn2c(COc3ncccn3)nnc2C1	3.09%
CS(=O)(=O)N1CCc2[nH]cnc2C12CCN(C(=O)c1ccc[nH]1)CC2	-1.42%
Cc1ccc2nc(C)cc(C(=O)NCc3csc(N(C)C)n3)c2c1	1.21%

SMILES	cytotoxicity at 10 µM
Cc1nc2c(c(N3CCCOCC3)n1)CCN(C(=O)N1CCCC1)CC2	9.2%
COc1ccc(C(=O)N2CCC(c3nccn3C(C)C)CC2)cc1OC	1.52%
CC(C)c1cc(CN2CCN(c3cccnc3)CC2)n(C)n1	-0.0184%
Cc1cc(CNC(=O)C2CC(=O)N(CCN(C)C)C2)cc(C)n1 (centres undefined)	3.05%
CC(C)c1noc(C2CC(=O)N(CCN(C)C)C2)n1 (centres undefined)	-8.25%
COCCN(Cc1ccncc1)C(=O)CCSCc1ccc(F)cc1	0.807%
CCCc1nnc(NCCc2noc(C3CC3)n2)o1	0.0902%
CCCn1ccnc1CN1C[C@@H](CN2CCCN(C)CC2)[C@@H](CO)C1	2.81%
CN1CCC(NN2CCN(C)CC2)CC1	-2.76%
O=C(c1cccc(Oc2ccccc2)c1)N1CCCC(O)(CO)CC1 (centres undefined)	-3.17%
CN(C)C(=O)CN1CCC(c2nnc(Cn3cccn3)n2C2CC2)CC1	-6.65%
O=C1NC[C@@]2(C(=O)O)CN(Cc3cccc(CN4CCOCC4)c3)C[C@@H]12	-7.98%
Cc1nc(NC(=O)N2CCCC(C(F)(F)F)C2)nn1C (centres undefined)	9.56%
Cc1ccsc1CCNC(=O)C1(Oc2cccnc2C)CCNCC1	-2.37%
COc1ccc(CCN2CCCC(CN(C)Cc3[nH]cnc3C)C2)cc1 (centres undefined)	-11.7%
Cc1nc(N(C)C)ncc1C(=O)N(Cc1ccncc1)CC1CCCO1 (centres undefined)	-1.59%
CCCc1nnc(NCCCn2nc(C)c(Cl)c2C)o1	-0.351%
Cc1cccnc1CC(C)N(C)Cc1cccs1 (centres undefined)	-12.4%
O=C(NCc1ccc(C(=O)N2CCCC2)cc1)c1cn2c(n1)CNCC2	-10.2%
Cc1cnc(N2CCCC(O)C2)nc1-c1ccnn1C (centres undefined)	-0.271%
COCc1nc2ncc3c(=O)n(-c4cccc(OC)c4)ccc3n2n1	8.99%
Cc1ccc(CCNC(=O)CC2COCCN2S(=O)(=O)N(C)C)s1 (centres undefined)	1.69%
Cc1ccc(C(=O)O)c(N2CC(C)(C)[C@@](C)(O)C2)n1	4.5%

SMILES	cytotoxicity at 10 µM
CC(C)CN1CCc2[nH]cnc2C12CCN(C(=O)c1cccnc1)CC2	23.4%
CNc1cc(CCNC(=O)c2cccnc2)nc(-c2ccncc2)n1	1.52%
CC(c1ccccc1Cl)N(C)Cc1nc2c(cnn2C)c(=O)[nH]1 (centres undefined)	-5.19%
Cc1ccc(NC(=O)C2CSCN2C(=O)c2ccncc2)c(C)c1 (centres undefined)	-10.4%
CCn1ccnc1CN1CCCN(C(=O)c2ccnn2C)CC1	-5.39%
c1cncc(-c2noc(CN3CCOC(Cn4cccn4)C3)n2)c1 (centres undefined)	-11.4%
Cc1cccc(NS(=O)(=O)c2cc(C(=O)O)oc2C)c1Cl	-14.6%
COc1cc(CNC2CCc3nc(C(C)C)nn3C2)cc2c1OCO2 (centres undefined)	-5.82%
Cc1nc(C)c(CC(=O)Nc2ncc(C)s2)c(=O)[nH]1	-5.49%
CC(C)c1ncc2c(n1)CN(Cc1cccc(C#N)c1)CC2	-9.03%
Cn1cc(C2CCCN2Cc2csc(-c3ccsc3)n2)cn1 (centres undefined)	-8.21%
COc1ccc(CCN2CCCC2Cn2nc(C)nc2C)cc1 (centres undefined)	-7.16%
CN(Cc1nnc2n1CCC2)C(=O)NCCc1ccc2c(c1)OCO2	-4.77%
O=C(NCCN1CCCCC1)c1ccoc1	-11.3%
Cc1cc(N2CCC(CC(N)=O)CC2)nc(-c2ccncc2)n1	-7.22%
O=C1CC2(CCNCC2)C(=O)N1Cc1ccc(F)cc1	6.68%
Cc1cc(C)nc(NCCC(=O)NCCn2ccnc2C)n1	2.77%
CN(C)CCCNCCC(c1ccccc1)C1CCOC(C)(C)C1 (centres undefined)	-7.91%
COCCN1CCC2(CC1)CC(NC(=O)C1CC1)c1ccccc1O2 (centres undefined)	1.67%
CCCNCc1cn(Cc2ccccc2)nc1-c1cccnc1	5.13%
CNC(=O)[C@@H]1C[C@H]2CN(C(=O)c3ccco3)C[C@H]2N1C(C)C	-1.84%
NC1CCC(n2cc(C(=O)N[C@H]3CCCc4ccccc43)nn2)CC1 (some centres undefined)	-5.71%

Source: ChEMBL document CHEMBL4513216, “Probing the Open Global Health Chemical Diversity Library for Multistage-Active Starting Points for Next-Generation Antimalarials” (ACS Infect Dis, 2020)
